Data published in paper PMC12800337 (Nature Communications, 2025).
Where a SMILES comes first, the peptide text is derived from it. The star is where a group is joined. 5FAM = O=C1OC2(c3ccc(O)cc3Oc3cc(O)ccc32)c2ccc(C(=O)*)cc21; βAla = NCCC(=O)O; X1 = OB(O)C*

What was measured:
[1] = Serum stability assay of peptides; type: in vitro ADME; details: human serum, fluorophore unlabeled peptides, HPLC
Outline: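 Test peptide incubated in human serum; the remaining intact peptide was monitored by HPLC to derive half-life. Mean ± SEM from 3 independent replicates.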

[2] = system: S. aureus; test: Confocal imaging of stained S. aureus; type: cell-based, Staphylococcus aureus; details: confocal optical sectioning of stained S. aureus cells
Outline: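 S. aureus (MTCC 7443) incubated with fluorescein-labelled test peptide for 30 min at 37 °C, washed three times in PBS. 5 µL of cells pressed under a coverslip on a glass slide to a single cell layer. Imaged by laser-scanning confocal microscopy with optical sectioning: 40× oil objective, argon laser at 10% power, gain 900–1100 HV, offset −0.5%. Representative of 2 independent experiments.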

[3] = system: E. coli (MTCC 1687); test: E. coli staining; type: cell-based; details: P2 5 μM, confocal microscope
Outline: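 E. coli and S. aureus each diluted 1:100 from secondary culture and grown to OD₆₀₀ 0.4, then mixed and pelleted at 5000 × g. Pellet incubated with fluorescein-labelled test peptide in PBS (pH 7.4) at 37 °C for 30 min. Washed twice in PBS, resuspended in 100 µL PBS, imaged by confocal microscopy (40× oil, argon laser). Representative of 2 independent experiments.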

[4] = system: S. aureus (MTCC 7443); test: S. aureus staining, flow cytometry median fluorescence; type: cell-based, Staphylococcus aureus; details: 2 µM, PBS pH 7.4, 30 min, washed, flow cytometry median value
[5] = system: HEK 293; test: Mammalian cell staining, confocal microscope; type: cell-based, human; details: P2 5 µM, compared to the brightness detected on S. aureus
Outline: (§1)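 Cells at 70% confluence detached with trypsin-EDTA and seeded at 1 × 10⁵ cells/well in glass-bottom dishes, then grown for 24 h. Medium replaced with PBS containing fluorescein-labelled test peptide; incubated 30 min at 37 °C. Washed three times with PBS, given fresh medium, imaged by confocal microscopy (40× oil, argon laser at 10%). Representative of 2 independent experiments.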

[6] = system: A549; test: Mammalian cell staining, confocal microscope; type: cell-based; details: P2 5 µM, compared to the brightness detected on S. aureus
Outline: as §1

[7] = system: S. aureus; test: Mannitol inhibition assay of Fl-P2 binding; type: cell-based, Staphylococcus aureus; details: 50 mM mannitol, P2 2 µM, flow cytometry
[8] = Stability of BA-modified proteins as lyophilized powder; type: physicochemical; details: purified protein, confirmed by deconvoluted mass

CSCC[C@H](NC(=O)[C@H](CCCNC(=N)N)NC(=O)[C@H](CCCNC(=N)N)NC(=O)[C@H](CCCCN)NC(=O)[C@H](C)NC(=O)[C@H](CCCNC(=N)N)NC(=O)CNC(=O)[C@@H](NC(=O)CCNC(=O)c1ccc2c(c1)C(=O)OC21c2ccc(O)cc2Oc2cc(O)ccc21)[C@@H](C)O)C(=O)N[C@@H](CSCB(O)O)C(=O)N[C@@H](Cc1ccc(O)cc1)C(=O)N[C@@H](CSCB(O)O)C(=O)N[C@@H](CCCNC(=N)N)C(=O)N[C@@H](CCCNC(=N)N)C(N)=O [P2] ({5FAM-βAla}-TGRAKRRMC(X1)YC(X1)RR-NH2)
serum half-life relative to parent UBI peptide (P0) [1]: around 14 times
uptake in bacterial cytosol (optical sectioning) [2]: uptake of P2 in bacterial cytosol
staining of E. coli [3]: no significant staining
S. aureus staining efficiency relative to P0 and P3 [4]: ~ 40 fold
staining of HEK 293 cells [5]: minimal staining
staining of A549 cells [6]: minimal staining
staining ability of P2 after mannitol complexation (reduced to) [7]: ~ 60%

BSA-BA: BSA with methylene-BA at a single free thiol site
stability as a lyophilized powder (in words) [8]: stable for over a week

TGRAKRRMCYNRR-NH2 [P1]
S. aureus staining efficiency relative to P0 and P3 [4]: ~ 8 fold

lysozyme-BA: lysozyme with methylene-BA conjugates at Cys6 and Cys115 (major product)
stability as a lyophilized powder (in words) [8]: stable for over a week
